Screening data (PubChem BioAssay)
In the library only some 3.2% were active in any assay of this set; here they are far more common.
TRPN1 ag: zebrafish TRPN1 channel agonists, primary screen, cell-based, HEK293, calcium fluorescence; transient receptor potential cation channel N1 (TRPN1/NompC), Danio rerio; AID 1424, 2008; activation, % at 3 µM; HEK293 zebrafish TRPN1-YFP, Fluo-8 calcium fluorescence; 100% = response to 87 µM carbachol; actives 0.18% (n = 220,000);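 active = activation above its plate's cutoff, the mean activation of test wells on that plate plus 3 SD, cut at about 19% in these data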;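 also: 0% = DMSO alone and 100% = 87 µM carbachol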
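Material: zebrafish TRPN1-YFP in HEK293 cells; Doses: single test compound dose, 3 µM nominal, 0.3% DMSO; Timing: dye loading 1 h at 37 °C, then 30 min room temperature; Technique: intracellular calcium fluorescence with Fluo-8; Benchmarks: high carbachol 87 µM, low DMSO alone.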
OX1R antag-1: OX1R (HCRTR1) antagonists, primary screen, fluorescence, CHO/OX1R cells, Fluo-8 calcium, orexin A; Orexin/Hypocretin receptor type 1 (Homo sapiens), O43613; Fluo-8 calcium fluorescence; inhibition, % at 5 µM; actives 0.43% (n = 330,000); AID 434989, 2010;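 active = inhibition above its plate's threshold, mean inhibition of all tested compounds on the plate plus 3 SD, cut at about 37% in these data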;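 also: 0% = orexin A challenge wells and 100% = SB-334867-A antagonist wells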
OX1R antag-2: antagonists of human orexin 1 receptor (OX1R); Orexin/Hypocretin receptor type 1 (Homo sapiens), O43613; OX1R-expressing cells, FRET antagonist read-out; inhibition, % at 6.6 µM; actives 1.8% (n = 330,000); AID 485270, 2010; in the data active = inhibition mostly above about 38%, no sharp cut-off; inactive = mostly below about 40%;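 also: 0% = agonist challenge alone and 100% = reference antagonist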
GPR7 antag: GPR7 receptor antagonists, primary screen, cell-based, fluorescence, single concentration. GPR7-expressing cells, fluorescence antagonist assay. AID 1861, 2009. actives 1.1% (n = 290,000). Neuropeptides B/W receptor type 1 (Homo sapiens), P48145. inhibition, % at 4.4 µM; in the data active = inhibition above about 16%, passing the limit was not always enough;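 also: cells stimulated with the agonist NPW; 0% = agonist with vehicle and 100% = vehicle without agonist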
Target sequence (P48145 whole entry, looked up): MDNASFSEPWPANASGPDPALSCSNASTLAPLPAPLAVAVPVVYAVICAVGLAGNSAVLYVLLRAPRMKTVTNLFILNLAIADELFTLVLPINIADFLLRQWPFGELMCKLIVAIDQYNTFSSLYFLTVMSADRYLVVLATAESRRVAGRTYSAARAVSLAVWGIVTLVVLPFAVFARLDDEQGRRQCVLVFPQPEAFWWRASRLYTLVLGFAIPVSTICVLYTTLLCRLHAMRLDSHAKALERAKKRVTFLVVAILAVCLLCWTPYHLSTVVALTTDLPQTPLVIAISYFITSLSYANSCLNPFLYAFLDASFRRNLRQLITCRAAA
TRPML3 agonist: human TRPML3 channel agonists, primary screen, cell-based, HEK293 TRPML3-YFP, Fluo-8 calcium fluorescence, 3 µM; actives 0.29% (n = 220,000); activation, % at 3 µM; AID 1448, 2008; Mucolipin-3 (Homo sapiens), Q8TDD5; 100% = the carbachol control signal;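 active = activation above its plate's cutoff, the mean activation of the plate's test wells plus 3 SD, cut at about 12% in these data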;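 also: 0% = DMSO only wells and 100% = carbachol wells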
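Test system: TRPML3-YFP stable HEK293 cells. Doses: single point at 3 µM. Incubation: dye loading 1 h 37 °C then 30 min ambient, 125 s read. Signal: Fluo-8 calcium dye fluorescence, ex 470-495, em 515-575 nm. Measure: percent activation from peak-to-basal fluorescence ratio, scaled between DMSO and carbachol.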
CHO parental Ca: ATP-evoked calcium signal inhibitors, parental CHO, primary screen, counter-screen for OX1R antagonist project, cell-based, fluorescence, Fluo-8 calcium dye; parental CHO-K1, ATP-induced calcium, Fluo-8 fluorescence; inhibition, % at 5.6 µM; actives 0.63% (n = 330,000);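 active = inhibition above that plate's mean sample inhibition plus 3 SD, cut at about 26% in these data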;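 also: 0% = ATP-challenged DMSO wells and 100% = DMSO wells without ATP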
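test system = CHO parental line | reagent = ATP stimulus | measured by = intracellular calcium via Fluo-8 no-wash fluorescent dye | control set = ATP and no-ATP DMSO wells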
GPR7 antag conf: GPR7 receptor antagonists, confirmation, cell-based, fluorescence, single concentration; shares compounds with GPR7 antag; GPR7-expressing cells, calcium fluorescence antagonist mode; inhibition, % at 4.4 µM; actives 52% (n = 2,400); in the data active = inhibition above about 24%;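 also: stimulated with the GPR7 agonist NPW; 0% = agonist plus vehicle and 100% = vehicle alone without agonist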
MCHR1 antagonist: MCHR1 antagonists in cells, counter-screen for GPR7 antagonist project, cell-based, fluorescence, human. actives 62% (n = 2,400). inhibition, % at 4.4 µM. shares compounds with GPR7 antag. MCHR1-expressing cells, fluorescence antagonist assay. AID 2148, 2009; in the data active = inhibition above about 22%;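 also: 0% = vehicle with agonist and 100% = vehicle without agonist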
Numbers without * were called inactive; nt = no result shown.

SMILES	TRPN1 ag	OX1R antag-1	OX1R antag-2	GPR7 antag	TRPML3 agonist	CHO parental Ca	GPR7 antag conf	MCHR1 antagonist
CC(=O)Nc1ccc(NC(=O)Nc2cccc(Cl)c2)cc1	nt	-24	-2	1	nt	-5	nt	nt
O=C(NCc1ccccc1)NC(=O)c1ccccc1F	nt	-16	17	2	nt	-4	nt	nt
Cc1cc(C)cc(OCC(=O)OCc2cc([N+](=O)[O-])cc3c2OCOC3)c1	nt	-11	16	nt	nt	-17	nt	nt
CC1=CC2=NC(=O)/C(=C/c3coc4ccc(Cl)cc4c3=O)C(=N)N2O1	53*	23	7	21*	16*	39*	28*	61*
Cc1nc2sc(C#N)c(N)c2c2c1CCCC2	-1	-20	63	-19	-1	-22	nt	nt
Cc1ccc2c(c1)c1c(n2CC(O)CNC2CCCC2)CCCC1 (stereo unspecified)	1	-18	3	23*	1	-5	53*	41*
Cc1ccc(C(=O)NCCCNC(=O)Cc2ccc(Cl)cc2)cn1	nt	-3	16	nt	nt	4	nt	nt
COc1ccc(-c2noc(CN3CCCCC3c3nccn3C)n2)cc1 (stereo unspecified)	-1	-13	11	41*	-1	-23	35*	20
CCCC(=O)Nc1nc2ccc(OCC)cc2s1	0	-12	9	-13	0	-8	nt	nt
CCSCCOC(=O)C1=C(C)N(C)C(=O)NC1c1cc(OC)ccc1OC (stereo unspecified)	-2	-10	14	23*	-1	-13	-5	10
Cc1ccc(NC(=O)Cc2c(O)c3ccccc3[nH]c2=O)c(C)c1	0	-2	17	1	1	-4	nt	nt
NS(=O)(=O)c1ccc(NC(=S)NCc2ccc(F)cc2)cc1	0	-8	-4	10	0	2	nt	nt
O=C(Cc1nc2ccccc2s1)c1ccc(O)cc1O	-1	1	2	25*	0	6	8	4
CC1CCCC(NC(=S)Nc2ccc(SC(F)F)cc2)C1C (stereo unspecified)	14	60*	35	45*	4	48*	32*	54*
Cc1ccccc1OC(C)C(=O)N1CCC(Cc2ccccc2)CC1 (stereo unspecified)	nt	-21	35	28*	nt	-13	19	36*
CCSC1=N/C(=C\c2ccc3c(c2)OCO3)C(=O)S1	0	-12	35	-8	1	-1	nt	nt
Cc1ccc(C2(c3ccccc3)NC(=O)N(CC(=O)NC3(C#N)CCCC3)C2=O)cc1C (stereo unspecified)	nt	-8	11	nt	nt	-14	nt	nt
Cc1ccc(OCC(=O)NNc2c3ccccc3nc3ccccc23)cc1	2	-3	53	-17	0	-21	nt	nt
O=C(COc1ccc([N+](=O)[O-])cc1)NCCC1=CCCCC1	-2	-27	12	29*	-1	-8	31*	16
COc1ccccc1NC(=O)CSc1nc2ncccc2[nH]1	0	-22	9	-12	0	-19	nt	nt
O=c1oc2ccccc2n1CCn1c2ccccc2c2nc3ccccc3nc21	0	-13	50	10	-1	-18	nt	nt
O=C(NCc1ccco1)c1cc(-c2cccs2)nc2ccccc12	2	-7	22	-2	0	-18	nt	nt
COc1ccc(C(=O)c2cc([N+](=O)[O-])ccc2N2CCCC2)cc1	-2	-44	27	-7	-1	-21	nt	nt
O=C(NCCCN1CCOCC1)c1cccc(S(=O)(=O)Nc2cc(Cl)ccc2Cl)c1	1	-6	13	-6	0	-6	nt	nt
Cc1cccc(C(=O)OCC(=O)N2CCC(c3ccccc3)=N2)c1O	nt	-25	24	nt	nt	-7	nt	nt
SMILES	TRPN1 ag	OX1R antag-1	OX1R antag-2	GPR7 antag	TRPML3 agonist	CHO parental Ca	GPR7 antag conf	MCHR1 antagonist
COc1ccc(C(C(=O)NC2CCCC2)N(Cc2cccnc2)C(=O)c2snc(C(N)=O)c2N)cc1 (stereo unspecified)	nt	-41	13	-5	nt	-18	nt	nt
O=C(Nc1ccccc1)Nc1ccc2nnsc2c1	18	24	17	33*	8	31	28*	62*
O=C(/C=C/c1ccc(Cl)cc1)Nc1ccc(CN2CCOCC2)cc1	13	-10	25	28*	6	-17	36*	55*
Cc1nonc1C(=O)N1CCCC(Nc2ccc(C(C)C)cc2)C1 (stereo unspecified)	nt	-13	26	25*	nt	-13	5	26*
CC(NC(=O)CCCc1nnc2n(C)c(=O)c3sccc3n12)c1ccccc1 (stereo unspecified)	nt	-18	9	-4	nt	5	nt	nt
N=c1n(CCN2CCCCC2)c2ccccc2n1CC(O)COc1ccccc1 (stereo unspecified)	0	-23	5	40*	0	-10	40*	23*
Cc1cccn2c(CNC3CCCc4ccccc43)c(C(=O)N3CCCCC3)nc12 (stereo unspecified)	0	-41	27	34*	0	-24	17	17
O=C(N/N=C/c1ccc([N+](=O)[O-])o1)c1cc2ccccc2o1	2	-6	31	-6	2	-5	nt	nt
CCS(=O)(=O)c1ncc(Cl)c(C(=O)Nc2ccc(S(=O)(=O)N3CCC(C)CC3)cc2)n1	nt	24	47*	58*	nt	41*	89*	95*
COc1cccc(CN2CCN(C(=O)Nc3ccc([N+](=O)[O-])cc3)CC2)c1	-1	-3	18	29*	2	19	41*	68*
O=C(C1CCC1)N1CCN(S(=O)(=O)c2ccc(Br)cc2Cl)CC1	nt	-25	19	nt	nt	-8	nt	nt
